Experiments:
[1] = tested on: Human immunodeficiency virus 1; assay: Antiviral activity against HIV1 NL4-3 infected in human TZM-bl cells after 2 days by luciferase-bright glo assay; format: functional, organism-based; settings: Human immunodeficiency virus 1, NL4-3, TZM-bl, 48 h
[2] = Selectivity ratio of CC50 for human TZM-bl cells to EC50 for HIV1 NL4-3 infected in human TZM-bl cells; format: toxicity, cell-based; settings: read-out: Ratio CC50/EC50
Method in brief: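 The selectivity index is CC50/EC50 in TZM-bl cells against NL4-3. […] The highest concentration tested was 125 ng/mL.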

[3] = tested on: Human immunodeficiency virus 2; assay: Antiviral activity against HIV2 ROD infected in human MT4 cells assessed as reduction in virus-induced cytopathic effect after 5 days by MTT assay; settings: Human immunodeficiency virus 2, ISOLATE ROD, MT4, 120 h
[4] = molecular target: Human immunodeficiency virus type 1 reverse transcriptase (Human immunodeficiency virus 1, UniProt Q72547); assay: Inhibition of recombinant HIV1 reverse transcriptase using (DIG)-dUTP and biotin-labeled dNTPs as substrate after 1 hr by ELISA
[5] = tested on: Human immunodeficiency virus 1; assay: Antiviral activity against wild type HIV1 3B infected in human MT4 cells assessed as reduction in virus-induced cytopathic effect after 5 days by MTT assay; format: functional, organism-based; settings: Human immunodeficiency virus 1, 3B, MT4, 120 h
MT4 = assay: Cytotoxicity against human MT4 cells after 5 days by MTT assay; format: cell-based; settings: mt4, 120 h
[6] = tested on: Human immunodeficiency virus 1; assay: Antiviral activity against HIV1 RES056 infected in human MT4 cells assessed as reduction in virus-induced cytopathic effect after 5 days by MTT assay; format: functional, organism-based; settings: Human immunodeficiency virus 1, RES056, MT4, 120 h
[7] = Selectivity ratio of CC50 for human MT4 cells to EC50 for HIV1 3B infected in human MT4 cells; format: toxicity, cell-based; settings: read-out: Ratio CC50/EC50
[8] = Selectivity ratio of CC50 for human MT4 cells to EC50 for HIV1 RES056 infected in human MT4 cells; format: toxicity, cell-based; settings: read-out: Ratio CC50/EC50
TZM = assay: Cytotoxicity against human TZM-bl cells after 4 days by XTT assay; format: cell-based; settings: 96 h

Row | Structure (SMILES) | EC50 [1] | selectivity ratio [2] | EC50 [3] | IC50 [4] | EC50 [5] | CC50 (MT4) | EC50 [6] | selectivity ratio [7] | selectivity ratio [8] | CC50 (TZM)
1 | Cc1cc(C#N)cc(C)c1Oc1nc(N[C@@H]2CCN(Cc3ccc(C(N)=O)cc3)C2)nc2ccsc12 | 10.4 nM | 24 |  |  |  |  |  |  |  | 
2 | Cc1cc(C#N)cc(C)c1Oc1nc(NC2CCN(Cc3ccncc3)CC2)nc2c1CCC2 |  |  | 138000 nM | 73 nM | 1.8 nM | > 274000 nM | 54.7 nM |  |  | 
3 | Cc1cc(C#N)cc(C)c1Oc1nc(NC2CCN(Cc3ccc(S(C)(=O)=O)cc3)CC2)nc2c1CCC2 |  |  | 41800 nM | 157 nM | 4.9 nM | 7450 nM | 187 nM | 1500 | 40 | 
4 | Cc1cc(C#N)cc(C)c1Oc1nc(NC2CC3CCC(C2)N3Cc2ccc(C(N)=O)cc2)nc2ccsc12 (configuration not stated) | > 232 nM | 1 |  |  |  |  |  |  |  | > 232 nM
5 | Cc1cc(C#N)cc(C)c1Oc1nc(NC2CCN(Cc3ccc(N)cc3)CC2)nc2c1CSC2 |  |  | 108000 nM | 115 nM | 8.4 nM | > 257000 nM | 704 nM |  |  | 
6 | Cc1cc(C#N)cc(C)c1Oc1nc(NC2CC3CCC(C2)N3Cc2ccc(S(N)(=O)=O)cc2)nc2ccsc12 (configuration not stated) | > 217 nM | 1 |  |  |  |  |  |  |  | > 217 nM
7 | Cc1cc(C#N)cc(C)c1Oc1nc(N[C@H]2CCN(Cc3cccc(C(N)=O)c3)C2)nc2ccsc12 | > 250 nM | 1 |  |  |  |  |  |  |  | > 250 nM
8 | Cc1cc(C#N)cc(C)c1Oc1nc(NC2CCN(Cc3ccc([N+](=O)[O-])cc3)CC2)nc2c1SCC2 |  |  | > 6180 nM | 175 nM | 8 nM | 6180 nM | 495 nM | 770 | 12 | 
9 | Cc1cc(C#N)cc(C)c1Oc1nc(N[C@H]2CCN(Cc3ccncc3)C2)nc2ccsc12 | 16.7 nM | 16 |  |  |  |  |  |  |  | 
10 | Cc1cc(C#N)cc(C)c1Oc1nc(N[C@@H]2CCN(Cc3ccc(S(C)(=O)=O)cc3)C2)nc2ccsc12 | 13.9 nM | 16 |  |  |  |  |  |  |  | 
11 | Cc1cc(C#N)cc(C)c1Oc1nc(NC2CCN(Cc3ccc(S(N)(=O)=O)cc3)CC2)nc2c1CCCC2 |  |  | > 228000 nM | 84 nM | 6 nM | > 228000 nM | 667 nM |  |  | 
12 | Cc1cc(C#N)cc(C)c1Oc1nc(NC2CCN(Cc3ccc([N+](=O)[O-])cc3)CC2)nc2c1COC2 |  |  | > 11100 nM | 92 nM | 7.4 nM |  | 511 nM |  |  | 
13 | Cc1cc(C#N)cc(C)c1Oc1nc(NC2CCN(Cc3cccc(C(N)=O)c3)CC2)nc2c1SCC2 |  |  | > 223000 nM | 94 nM | 27.7 nM |  | 629 nM |  |  | 
14 | Cc1cc(C#N)cc(C)c1Oc1nc(NC2CCN(Cc3ccc(NS(C)(=O)=O)cc3)CC2)nc2c1CSC2 |  |  | > 257000 nM | 140 nM | 11.2 nM | > 257000 nM | 5240 nM |  |  | 
15 | Cc1cc(C#N)cc(C)c1Oc1nc(NC2CCN(Cc3ccc(S(C)(=O)=O)cc3)CC2)nc2c1SCC2 |  |  | 13500 nM | 130 nM | 5.9 nM | 11900 nM | 46.6 nM | 2020 | 257 | 
16 | Cc1cc(C#N)cc(C)c1Oc1nc(NC2CCN(Cc3ccc(S(N)(=O)=O)cc3)CC2)nc2c1CSC2 |  |  | ≥ 26700 nM | 410 nM | 37.2 nM | 26600 nM | 734 nM | 715 | 36 | 
17 | Cc1cc(C#N)cc(C)c1Oc1nc(NC2CCN(Cc3cccc(C(N)=O)c3)CC2)nc2c1COC2 |  |  | 209000 nM | 91 nM | 7.8 nM |  | 1030 nM |  |  | 
18 | Cc1cc(C#N)cc(C)c1Oc1nc(NC2CCN(Cc3ccc([N+](=O)[O-])cc3)CC2)nc2c1CCC2 |  |  | > 8730 nM | 241 nM | 14.5 nM | 8730 nM | 941 nM | 599 | 9 | 
19 | Cc1cc(C#N)cc(C)c1Oc1nc(N[C@H]2CCN(Cc3ccc(S(N)(=O)=O)cc3)C2)nc2ccsc12 | 104 nM | 2.2 |  |  |  |  |  |  |  | 
20 | Cc1cc(C#N)cc(C)c1Oc1nc(N[C@@H]2CCN(Cc3cccc(C(N)=O)c3)C2)nc2ccsc12 | 41.3 nM | 6 |  |  |  |  |  |  |  | 
21 | Cc1cc(C#N)cc(C)c1Oc1nc(NC2CCN(Cc3ccc(C(N)=O)cc3)CC2)nc2c1CCC2 |  |  | 139000 nM | 73 nM | 6.1 nM |  | 173 nM |  |  | 
22 | Cc1cc(C#N)cc(C)c1Oc1nc(N[C@H]2CCN(Cc3ccc(S(C)(=O)=O)cc3)C2)nc2ccsc12 | 50.7 nM | 4.6 |  |  |  |  |  |  |  | > 234 nM
23 | Cc1cc(C#N)cc(C)c1Oc1nc(NC2CCN(Cc3cccc(C(N)=O)c3)CC2)nc2c1CCC2 |  |  | > 205000 nM | 241 nM | 2 nM | 205000 nM | 26800 nM | 124000 | 9 | 

Row | Structure (SMILES) | EC50 [1] | selectivity ratio [2] | EC50 [3] | IC50 [4] | EC50 [5] | CC50 (MT4) | EC50 [6] | selectivity ratio [7] | selectivity ratio [8] | CC50 (TZM)
24 | Cc1cc(C#N)cc(C)c1Oc1nc(NC2CCCN(Cc3ccc(C(N)=O)cc3)CC2)nc2ccsc12 (configuration not stated) | > 237 nM | 1 |  |  |  |  |  |  |  | > 237 nM
25 | Cc1cc(C#N)cc(C)c1Oc1nc(N[C@H]2CCN(Cc3ccc(C(N)=O)cc3)C2)nc2ccsc12 | 55.7 nM | 4.5 |  |  |  |  |  |  |  | > 250 nM
26 | Cc1cc(C#N)cc(C)c1Oc1nc(NC2CN(Cc3ccc(S(N)(=O)=O)cc3)C2)nc2ccsc12 | 4.53 nM | 53 |  |  |  |  |  |  |  | > 240 nM
27 | Cc1cc(C#N)cc(C)c1Oc1nc(NC2CCN(Cc3ccc(S(C)(=O)=O)cc3)CC2)nc2c1CCCC2 |  |  | ≥ 163000 nM | 89 nM | 8 nM | > 266000 nM | 66.1 nM |  |  | 
28 | Cc1cc(C#N)cc(C)c1Oc1nc(NC2CN(Cc3ccc(C(N)=O)cc3)C2)nc2ccsc12 | 4.76 nM | 54 |  |  |  |  |  |  |  | > 257 nM
29 | Cc1cc(C#N)cc(C)c1Oc1nc(NC2CCN(Cc3ccc([N+](=O)[O-])cc3)CC2)nc2c1CCCC2 |  |  | > 29100 nM | 94 nM | 77.4 nM | 29100 nM | 6900 nM | 376 | 4 | 
30 | Cc1cc(C#N)cc(C)c1Oc1nc(N[C@@H]2CCN(Cc3ccc(S(N)(=O)=O)cc3)C2)nc2ccsc12 | 8.69 nM | 26 |  |  |  |  |  |  |  | > 233 nM
31 | Cc1cc(C#N)cc(C)c1Oc1nc(NC2CN(Cc3cccc(C(N)=O)c3)C2)nc2ccsc12 | 8.95 nM | 29 |  |  |  |  |  |  |  | > 257 nM
32 | Cc1cc(C#N)cc(C)c1Oc1nc(NC2CCCN(Cc3ccc(S(N)(=O)=O)cc3)CC2)nc2ccsc12 (configuration not stated) | 2.2 nM |  |  |  |  |  |  |  |  | > 222 nM
33 | Cc1cc(C#N)cc(C)c1Oc1nc(N[C@@H]2CCN(Cc3ccncc3)C2)nc2ccsc12 | 16 nM | 17 |  |  |  |  |  |  |  | > 273 nM
34 | Cc1cc(C#N)cc(C)c1Oc1nc(NC2CCN(Cc3ccc(S(C)(=O)=O)cc3)CC2)nc2c1SCCC2 |  |  | > 3400 nM |  | 3.9 nM | ≥ 3400 nM | 98.3 nM |  |  | 
35 | Cc1cc(C#N)cc(C)c1Oc1nc(NC2CCN(Cc3ccncc3)CC2)nc2c1SCC2 |  |  | 15700 nM | 112 nM | 2.6 nM |  | 46 nM |  |  | 
36 | Cc1cc(C#N)cc(C)c1Oc1nc(NC2CN(Cc3ccc(S(C)(=O)=O)cc3)C2)nc2ccsc12 | 207 nM | 1.1 |  |  |  |  |  |  |  | > 240 nM
37 | Cc1cc(C#N)cc(C)c1Oc1nc(NC2CCCN(Cc3cccc(C(N)=O)c3)CC2)nc2ccsc12 (configuration not stated) | 10.3 nM | 23 |  |  |  |  |  |  |  | > 237 nM
38 | Cc1cc(C#N)cc(C)c1Oc1nc(NC2CN(Cc3ccncc3)C2)nc2ccsc12 | 2.21 nM | 128 |  |  |  |  |  |  |  | > 282 nM
39 | Cc1cc(C#N)cc(C)c1Oc1nc(NC2CCN(Cc3ccc(C(N)=O)cc3)CC2)nc2c1CCCC2 |  |  | > 233000 nM | 51 nM | 6 nM | > 233000 nM | 291 nM |  |  | 
40 | Cc1cc(C#N)cc(C)c1Oc1nc(NC2CCN(Cc3ccc(C(N)=O)cc3)CC2)nc2c1SCCC2 |  |  | > 44300 nM |  | 3 nM | ≥ 44300 nM | 93 nM |  |  | 
41 | Cc1cc(C#N)cc(C)c1Oc1nc(NC2CCCN(Cc3ccncc3)CC2)nc2ccsc12 (configuration not stated) | 31.7 nM | 8 |  |  |  |  |  |  |  | > 257 nM
42 | Cc1cc(C#N)cc(C)c1Oc1nc(NC2CC3CCC(C2)N3Cc2ccc(S(C)(=O)=O)cc2)nc2ccsc12 (configuration not stated) | > 217 nM | 1 |  |  |  |  |  |  |  | > 217 nM
43 | Cc1cc(C#N)cc(C)c1Oc1nc(NC2CCN(Cc3ccc([N+](=O)[O-])cc3)CC2)nc2c1SCCC2 |  |  | > 4000 nM |  | 8.6 nM | 4000 nM | 604 nM | 465 | 6.6 | 
44 | Cc1cc(C#N)cc(C)c1Oc1nc(NC2CC3CCC(C2)N3Cc2ccncc2)nc2ccsc12 (configuration not stated) | > 251 nM | 1 |  |  |  |  |  |  |  | > 251 nM
45 | Cc1cc(C#N)cc(C)c1Oc1nc(NC2CC3CCC(C2)N3Cc2cccc(C(N)=O)c2)nc2ccsc12 (configuration not stated) | > 232 nM | 1 |  |  |  |  |  |  |  | > 232 nM
46 | Cc1cc(C#N)cc(C)c1Oc1nc(NC2CCCN(Cc3ccc(S(C)(=O)=O)cc3)CC2)nc2ccsc12 (configuration not stated) | 9.98 nM | 22 |  |  |  |  |  |  |  | > 222 nM
